Assay results from ChEMBL document CHEMBL1128722, “Mechanism-based isocoumarin inhibitors for human leukocyte elastase. Effect of the 7-amino substituent and 3-alkoxy group in 3-alkoxy-7-amino-4-chloroisocoumarins on inhibitory potency” (J Med Chem, 1995).

Tests used:
[1] = target: T1, Neutrophil elastase (Homo sapiens) (UniProt P08246); assay: Inhibition of human leukocyte elastase(HLE) at 0.7-1.7 uM
T1 sequence (whole entry): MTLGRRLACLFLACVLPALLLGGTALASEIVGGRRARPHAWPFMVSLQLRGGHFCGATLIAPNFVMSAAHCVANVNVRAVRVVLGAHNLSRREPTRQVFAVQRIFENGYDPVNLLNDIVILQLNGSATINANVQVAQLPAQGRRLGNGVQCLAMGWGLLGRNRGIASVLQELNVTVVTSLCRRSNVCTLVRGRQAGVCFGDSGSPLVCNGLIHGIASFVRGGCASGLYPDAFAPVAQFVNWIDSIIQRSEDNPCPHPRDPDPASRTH
Summary of the method: (§1)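 Kitz–Wilson incubation method. Enzyme was preincubated with inhibitor (added in DMSO) in 0.1 M HEPES, 0.5 M NaCl, pH 7.5, at 25 °C. Aliquots were taken over time and diluted into pNA substrate: HLE MeO-Suc-Ala-Ala-Pro-Val-pNA (0.2–0.5 mM), PPE Suc-Ala-Ala-Ala-pNA, ChT and Cat G Suc-Val-Pro-Phe-pNA (0.4–0.5 mM). Release was read at 410 nm. kobs/[I] from ln(v0/vt) vs time. Mean of two determinations. Fast rates measured with equimolar inhibitor and enzyme.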

[2] = target: T2, Cathepsin G (Homo sapiens) (UniProt P08311); assay: Inhibition of cathepsin G at 35-710 uM; summary of the method: as §1
T2 sequence (whole entry): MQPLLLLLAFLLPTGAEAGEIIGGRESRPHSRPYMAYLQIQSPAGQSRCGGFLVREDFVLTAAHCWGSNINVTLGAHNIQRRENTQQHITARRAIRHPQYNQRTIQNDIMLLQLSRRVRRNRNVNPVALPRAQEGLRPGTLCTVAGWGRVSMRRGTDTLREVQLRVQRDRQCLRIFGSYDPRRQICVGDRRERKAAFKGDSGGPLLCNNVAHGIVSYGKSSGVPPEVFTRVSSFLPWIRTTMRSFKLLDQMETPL

[3] = target: T3, Chymotrypsin-like elastase family member 2A (Sus scrofa) (UniProt P08419); assay: The second order inactivation rate constant expressed as inhibition of porcine pancreatic elastase (PPE).Inhibitor concentrations were 0.04-2.0 mM
T3 sequence (whole entry): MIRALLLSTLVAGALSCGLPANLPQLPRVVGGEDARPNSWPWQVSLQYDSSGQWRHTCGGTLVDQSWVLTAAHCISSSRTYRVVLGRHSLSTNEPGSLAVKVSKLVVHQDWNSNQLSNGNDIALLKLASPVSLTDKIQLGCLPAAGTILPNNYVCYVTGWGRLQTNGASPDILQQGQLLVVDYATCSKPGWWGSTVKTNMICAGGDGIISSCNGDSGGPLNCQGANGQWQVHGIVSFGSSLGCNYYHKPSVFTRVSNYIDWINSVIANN

[4] = target: T1, Neutrophil elastase (Homo sapiens); assay: Second order inactivation rate constant for inhibition of human leukocyte elastase.; summary of the method: as §1
[5] = target: T1, Neutrophil elastase (Homo sapiens); assay: Inhibition of human leukocyte elastase.; summary of the method: as §1
[6] = target: T1, Neutrophil elastase (Homo sapiens); assay: The second order inactivation rate constant expressed as inhibition of human leukocyte elastase (HLE). Inhibitor concentrations were 0.07-710 uM; summary of the method: as §1
[7] = target: T2, Cathepsin G (Homo sapiens); assay: Inhibition of cathepsin G(Cat G) at 35-710 uM; summary of the method: as §1
[8] = Half-life for hydrolysis was determined from kinetic constant.; format: ADME
Summary of the method: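 Spontaneous hydrolysis in 0.1 M HEPES, 0.5 M NaCl, pH 7.5, 10% v/v DMSO final, 25 °C. Inhibitor added from 2.9–5.0 mM DMSO stock. Ring opening followed as absorbance decrease at 385 nm (ε385 = 3300 M⁻¹ cm⁻¹). Half-life from the first-order rate. Two determinations, standard errors ±15% or less.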

[9] = target: Chymotrypsinogen A (Bos taurus) (UniProt P00766); assay: The second order inactivation rate constant was expressed as inhibition of chymotrypsin (ChT).Inhibitor concentrations were 360-570 uM; summary of the method: as §1
[10] = target: T1, Neutrophil elastase (Homo sapiens); assay: The second order inactivation rate constant was expressed as inhibition of human leukocyte elastase (HLE). Inhibitor concentrations were 0.4-4 uM; summary of the method: as §1
[11] = target: T3, Chymotrypsin-like elastase family member 2A (Sus scrofa); assay: The second order inactivation rate constant was expressed as inhibition of porcine pancreatic elastase (PPE).Inhibitor concentrations were 2-600 uM; summary of the method: as §1

With `CCCOc1oc(=O)c2cc(NC(=O)CC(C)C)ccc2c1Cl` the k obs / 1 [1] was greater than 220000 M⁻¹ s⁻¹.
Molecule `CC(C)(C)NC(=O)Nc1ccc2c(Cl)c(OCCBr)oc(=O)c2c1` has a K obs / 1 [2] of 56 M⁻¹ s⁻¹ and a K obs / 1 [3] of 6600 M⁻¹ s⁻¹.
`COCCOc1oc(=O)c2cc(N)ccc2c1Cl` showed a k obs / 1 [4] of 390 M⁻¹ s⁻¹ and a [I] [5] of 7.8 µM.
`Cc1cccc(C(=O)N[C@@H](Cc2ccccc2)C(=O)Nc2ccc3c(Cl)c(OCCBr)oc(=O)c3c2)c1` gave a K obs / 1 [6] of 31000 M⁻¹ s⁻¹ and a K obs / 1 [3] of 3500 M⁻¹ s⁻¹.
`O=C(NCc1ccccc1)Nc1ccc2c(Cl)c(OCCCBr)oc(=O)c2c1` showed an inhibition [7] of 21%, a K obs / 1 [6] of 15600 M⁻¹ s⁻¹ and a K obs / 1 [3] of 13 M⁻¹ s⁻¹.
Work on `C[C@@H](OC(=O)Nc1ccccc1)C(=O)Nc1ccc2c(Cl)c(OCCBr)oc(=O)c2c1` yielded a half-life [8] of 6.4 h, a K obs / 1 [6] of 140000 M⁻¹ s⁻¹ and a K obs / 1 [3] of 13 M⁻¹ s⁻¹.
For `COc1oc(=O)c2cc(NC(=O)C(Cc3ccccc3)NC(=O)c3ccc(NC(=O)Nc4ccccc4)cc3)ccc2c1Cl` (stereo not given), the k obs / 1 [9] was 10 M⁻¹ s⁻¹, the k obs / 1 [10] was 15000 M⁻¹ s⁻¹ and the k obs / 1 [11] was 68 M⁻¹ s⁻¹.
Work on `CC(C)Oc1oc(=O)c2cc(N)ccc2c1Cl` yielded a k obs / 1 [4] of 2000 M⁻¹ s⁻¹ and a [I] [5] of 26 µM.
`O=C(Nc1ccccc1)Nc1ccc2c(Cl)c(OCCCBr)oc(=O)c2c1` gave an inhibition [7] of 17% and a K obs / 1 [3] of 4 M⁻¹ s⁻¹.
`O=C(O)c1ccc(N/C(S)=N/c2ccc3c(Cl)c(OCCBr)oc(=O)c3c2)cc1` showed a K obs / 1 [2] of 450 M⁻¹ s⁻¹ and a K obs / 1 [6] greater than 390000 M⁻¹ s⁻¹.
`O=C(Nc1ccc2c(Cl)c(OCCBr)oc(=O)c2c1)NC(c1ccccc1)c1ccccc1` gave a K obs / 1 [6] of 4410 M⁻¹ s⁻¹ and a K obs / 1 [3] of 6 M⁻¹ s⁻¹.
Molecule `COc1oc(=O)c2cc(N)ccc2c1Cl` has a half-life [8] of 3.3 h, a k obs / 1 [4] of 10000 M⁻¹ s⁻¹ and a [I] [5] of 6 µM.
Molecule `C[C@@H](NC(=O)Nc1ccc2c(Cl)c(OCCBr)oc(=O)c2c1)c1ccccc1` has an inhibition [7] of 21%, a K obs / 1 [6] greater than 570000 M⁻¹ s⁻¹ and a K obs / 1 [3] of 2660 M⁻¹ s⁻¹.
With `O=c1oc(OCCBr)c(Cl)c2ccc(N[N+](=O)[O-])cc12` the K obs / 1 [2] was 710 M⁻¹ s⁻¹, the K obs / 1 [6] was 65600 M⁻¹ s⁻¹ and the K obs / 1 [3] was 6330 M⁻¹ s⁻¹.
Molecule `COc1oc(=O)c2cc(NC(=O)CBr)ccc2c1Cl` has a K obs / 1 [9] of 350 M⁻¹ s⁻¹, a K obs / 1 [10] of 39000 M⁻¹ s⁻¹ and a K obs / 1 [11] of 3500 M⁻¹ s⁻¹.
Work on `CC(Br)COc1oc(=O)c2cc([N+](=O)[O-])ccc2c1Cl` (stereo not given) yielded a K obs / 1 [2] of 1660 M⁻¹ s⁻¹ and a K obs / 1 [3] of 1060 M⁻¹ s⁻¹.
Work on `O=C1CC(c2ccccc2)CC(=O)N1c1ccc2c(Cl)c(OCCBr)oc(=O)c2c1` yielded a half-life [8] greater than 48 h, a K obs / 1 [6] of 85000 M⁻¹ s⁻¹ and a K obs / 1 [3] of 75 M⁻¹ s⁻¹.
`COC(=O)CCCC(=O)Nc1ccc2c(Cl)c(OCCBr)oc(=O)c2c1` showed a K obs / 1 [6] greater than 170000 M⁻¹ s⁻¹ and a K obs / 1 [3] of 2730 M⁻¹ s⁻¹.
In the case of `CCCOc1oc(=O)c2cc(NC(=O)CSC)ccc2c1Cl`, the k obs / 1 [1] was greater than 150000 M⁻¹ s⁻¹.
Work on `COCCOCCOc1oc(=O)c2cc(N)ccc2c1Cl` yielded a k obs / 1 [4] of 33 M⁻¹ s⁻¹ and a [I] [5] of 710 µM.
Work on `CC(C)(C)CC(=O)Nc1ccc2c(Cl)c(OCCBr)oc(=O)c2c1` yielded a K obs / 1 [2] of 240 M⁻¹ s⁻¹ and a K obs / 1 [3] of 3650 M⁻¹ s⁻¹.
`CC(C)(C)OC(=O)N[C@@H](Cc1c[nH]c2ccccc12)C(=O)Nc1ccc2c(Cl)c(OCCBr)oc(=O)c2c1` showed a half-life [8] of 26 h, a K obs / 1 [6] of 170000 M⁻¹ s⁻¹ and a K obs / 1 [3] of 12 M⁻¹ s⁻¹.
`O=c1oc(OCCBr)c(Cl)c2ccc(NC(=S)Nc3ccccc3)cc12` showed a K obs / 1 [2] of 200 M⁻¹ s⁻¹, a K obs / 1 [6] greater than 480000 M⁻¹ s⁻¹ and a K obs / 1 [3] of 1250 M⁻¹ s⁻¹.
`O=C(Nc1ccccc1)Nc1cccc(C(=O)NC(Cc2ccccc2)C(=O)Nc2ccc3c(Cl)c(OCCBr)oc(=O)c3c2)c1` (stereo not given) showed a K obs / 1 [6] of 21000 M⁻¹ s⁻¹ and a K obs / 1 [3] of 300 M⁻¹ s⁻¹.
With `CC(C)NC(=O)Nc1ccc2c(Cl)c(OCCBr)oc(=O)c2c1` the K obs / 1 [2] was 77 M⁻¹ s⁻¹, the K obs / 1 [6] was 646000 M⁻¹ s⁻¹ and the K obs / 1 [3] was 4470 M⁻¹ s⁻¹.
With `O=C(O)c1cccc(N/C(S)=N/c2ccc3c(Cl)c(OCCBr)oc(=O)c3c2)c1` the K obs / 1 [2] was 320 M⁻¹ s⁻¹ and the K obs / 1 [6] was greater than 240000 M⁻¹ s⁻¹.
For `COc1oc(=O)c2cc(NC(=O)C(Cc3ccccc3)NC(=O)c3cccc(NC(=O)Nc4ccccc4)c3)ccc2c1Cl` (stereo not given), the k obs / 1 [9] was 110 M⁻¹ s⁻¹, the k obs / 1 [10] was 28000 M⁻¹ s⁻¹ and the k obs / 1 [11] was 54 M⁻¹ s⁻¹.
In the case of `CCCOc1oc(=O)c2cc(NC(=O)c3cccc([N+](=O)[O-])c3)ccc2c1Cl`, the k obs / 1 [1] was greater than 210000 M⁻¹ s⁻¹.
